Reference: ChEMBL document CHEMBL1135991 (J Med Chem, 2002)

Legend:
[1] = target: T1, Melanocortin receptor 4 (Homo sapiens, UniProt P32245); assay: Inhibition of binding to human Melanocortin-4 receptor (hMC4R)
[2] = target: T2, Melanocortin receptor 5 (Homo sapiens, UniProt P33032); assay: Effective concentration against human melanocortin 5 receptor (hMC5R) in HEK293 cells; type: cell-based
Outline: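 Transfected HEK293 cells were seeded 50 000/well 48 h ahead. They were preincubated 1 min at 37 °C in EBSS with IBMX, then given varying melanotropin concentrations for 3 min at 37 °C. The reaction was stopped with ice-cold Tris/EDTA and lysates boiled 15 min. Supernatant cAMP was measured by competitive binding kit. EC50 came from a nonlinear least-squares fit; duplicate experiments, each in triplicate.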

[3] = target: T1, Melanocortin receptor 4; assay: Binding affinity for human Melanocortin-4 receptor (hMC4R)
[4] = target: T2, Melanocortin receptor 5; assay: Binding affinity for human melanocortin 5 receptor (hMC5R) expressed in HEK293 cells; type: cell-based
[5] = target: T3, Melanocortin receptor 3 (Homo sapiens, UniProt P41968); assay: Binding affinity for human Melanocortin-3 receptor (hMC3R) expressed in HEK293 cells; type: cell-based
[6] = target: T3, Melanocortin receptor 3; assay: Inhibition of human Melanocortin-3 receptor (hMC3R) expressed in HEK293 cells; type: cell-based
[7] = target: T2, Melanocortin receptor 5; assay: Stimulation of intracellular cAMP levels in HEK293 cells expressing human melanocortin 5 receptor
[8] = target: T1, Melanocortin receptor 4; assay: Stimulation of intracellular cAMP levels in CHO cells expressing human Melanocortin-4 receptor; type: functional, cell-based
[9] = target: T3, Melanocortin receptor 3; assay: Stimulation of intracellular cAMP levels in HEK293 cells expressing human Melanocortin-3 receptor
[10] = target: Melanocortin receptor (M1 and M4) (Homo sapiens) (UniProt P32245+Q01726); assay: Selectivity as ratio of binding affinity for human melanocortin 1 and melanocortin 4 receptors; type: protein assay
[11] = species: Homo sapiens; assay: Selectivity as ratio of binding affinity for human melanocortin 1 and melanocortin 3 receptors

T3 sequence (P41968 whole entry): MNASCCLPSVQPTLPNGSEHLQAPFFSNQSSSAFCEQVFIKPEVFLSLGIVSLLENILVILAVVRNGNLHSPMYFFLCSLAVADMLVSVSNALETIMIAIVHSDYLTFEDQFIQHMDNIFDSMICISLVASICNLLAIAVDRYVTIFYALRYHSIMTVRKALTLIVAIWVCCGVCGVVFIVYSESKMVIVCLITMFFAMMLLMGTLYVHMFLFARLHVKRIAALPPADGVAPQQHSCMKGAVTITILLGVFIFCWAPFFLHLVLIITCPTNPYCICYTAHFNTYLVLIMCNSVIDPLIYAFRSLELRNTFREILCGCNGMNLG
T1 sequence (P32245 whole entry): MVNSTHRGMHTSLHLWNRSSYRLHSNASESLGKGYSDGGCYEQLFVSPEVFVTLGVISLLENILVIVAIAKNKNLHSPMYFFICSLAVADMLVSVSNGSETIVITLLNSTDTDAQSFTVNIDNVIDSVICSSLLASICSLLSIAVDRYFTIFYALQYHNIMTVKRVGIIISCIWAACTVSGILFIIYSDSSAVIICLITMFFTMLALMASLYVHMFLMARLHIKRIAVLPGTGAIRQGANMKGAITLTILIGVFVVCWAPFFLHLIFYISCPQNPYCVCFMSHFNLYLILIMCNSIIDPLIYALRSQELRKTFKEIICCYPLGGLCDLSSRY
T2 sequence (P33032 whole entry): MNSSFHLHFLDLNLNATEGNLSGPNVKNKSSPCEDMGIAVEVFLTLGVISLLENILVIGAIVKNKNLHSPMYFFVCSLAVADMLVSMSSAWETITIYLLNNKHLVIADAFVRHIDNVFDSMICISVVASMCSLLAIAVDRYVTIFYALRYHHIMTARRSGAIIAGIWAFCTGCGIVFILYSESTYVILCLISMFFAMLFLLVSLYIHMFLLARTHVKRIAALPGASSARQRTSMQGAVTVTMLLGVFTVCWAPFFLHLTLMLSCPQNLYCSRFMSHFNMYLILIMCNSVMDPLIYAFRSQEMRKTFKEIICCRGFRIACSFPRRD

| EC50 [1] [µM] | Ki [3] [µM] | ACT [7] [%] | ACT [8] [%] | ACT [9] [%] | EC50 [2] [µM] | Ki [5] [µM] | EC50 [6] [µM] | Structure (SMILES) | further results |
| --- | --- | --- | --- | --- | --- | --- | --- | --- | --- |
| 2.3 | 0.19 | – | – | – | – | – | – | N=C(N)NCCC[C@@H]1NC(=O)[C@@H](Cc2ccccc2)NC(=O)[C@@H]2CCCN2C(=O)CCC(=O)NCCCC[C@@H](C(N)=O)NC(=O)[C@H](Cc2c[nH]c3ccccc23)NC1=O | EC50 ([2]; hek293): 1.3 µM; Ki ([4]; hek293): 0.99 µM; Ki ([5]; hek293): 0.39 µM; EC50 ([6]; hek293): 0.79 µM |
| – | – | 100 | 60.5 | 21 | – | – | – | N=C(N)NCCC[C@H]1NC(=O)[C@H](Cc2ccccc2)NC(=O)[C@H]2CCCN2C(=O)CCC(=O)NCCCC[C@@H](C(N)=O)NC(=O)[C@H](Cc2c[nH]c3ccccc23)NC1=O | – |
| – | – | 67 | 100 | 95 | – | – | – | N=C(N)NCCC[C@@H]1NC(=O)[C@@H](Cc2ccccc2)NC(=O)[C@H](Cc2c[nH]cn2)NC(=O)CCC(=O)NCCCC[C@H](C(N)=O)NC(=O)[C@@H](Cc2c[nH]c3ccccc23)NC1=O | Selectivity ratio [10]: 700; Selectivity ratio [11]: 52.5 |
| – | – | 0 | 100 | 100 | – | – | – | N=C(N)NCCC[C@@H]1NC(=O)[C@@H](Cc2ccccc2)NC(=O)[C@H](Cc2c[nH]cn2)NC(=O)CCCC(=O)NCCCC[C@H](C(N)=O)NC(=O)[C@@H](Cc2c[nH]c3ccccc23)NC1=O | – |
| 0.26 | 0.087 | – | – | – | 0.15 | 0.0121 | 0.07 | N=C(N)NCCC[C@@H]1NC(=O)[C@@H](Cc2ccc3ccccc3c2)NC(=O)[C@H](Cc2c[nH]cn2)NC(=O)CCC(=O)NCCCC[C@@H](C(N)=O)NC(=O)[C@H](Cc2c[nH]c3ccccc23)NC1=O | Ki [4]: 0.14 µM |
| 0.05 | 0.67 | – | – | – | > 10 | 0.11 | 0.075 | N=C(N)NCCC[C@@H]1NC(=O)[C@@H](Cc2ccccc2)NC(=O)[C@H](Cc2c[nH]cn2)NC(=O)CCCC(=O)NCCCC[C@@H](C(N)=O)NC(=O)[C@H](Cc2c[nH]c3ccccc23)NC1=O | Ki [4]: 3.1 µM |
| – | – | 0 | 0 | 53 | – | – | – | C[C@@H]1NC(=O)[C@@H](Cc2ccccc2)NC(=O)[C@H](Cc2c[nH]cn2)NC(=O)CCC(=O)NCCCC[C@H](C(N)=O)NC(=O)[C@@H](Cc2c[nH]c3ccccc23)NC1=O | – |
| – | – | 81 | 22.8 | 0 | – | – | – | N=C(N)NCCC[C@@H]1NC(=O)[C@@H](Cc2ccc3ccccc3c2)NC(=O)[C@H](Cc2c[nH]cn2)NC(=O)CCCC(=O)NCCCC[C@H](C(N)=O)NC(=O)[C@@H](Cc2c[nH]c3ccccc23)NC1=O | – |
| – | – | 100 | 35 | 88 | – | – | – | N=C(N)NCCC[C@@H]1NC(=O)[C@@H](Cc2ccc3ccccc3c2)NC(=O)[C@H](Cc2c[nH]cn2)NC(=O)CCC(=O)NCCCC[C@H](C(N)=O)NC(=O)[C@@H](Cc2c[nH]c3ccccc23)NC1=O | – |
| 0.07 | 0.058 | – | – | – | > 5 | 0.28 | 0.013 | N=C(N)NCCC[C@@H]1NC(=O)[C@@H](Cc2ccccc2)NC(=O)[C@H](Cc2cnc[nH]2)NC(=O)c2ccccc2C(=O)NCCCC[C@@H](C(N)=O)NC(=O)[C@H](Cc2c[nH]c3ccccc23)NC1=O | – |
| – | – | 0 | 98 | 76 | – | – | – | N=C(N)NCCC[C@@H]1NC(=O)[C@@H](Cc2ccccc2)NC(=O)[C@H](Cc2c[nH]cn2)NC(=O)c2ccccc2C(=O)NCCCC[C@H](C(N)=O)NC(=O)[C@@H](Cc2c[nH]c3ccccc23)NC1=O | – |
| 0.0016 | 0.0057 | – | – | – | 0.56 | 0.077 | 0.07 | N=C(N)NCCC[C@@H]1NC(=O)[C@@H](Cc2ccccc2)NC(=O)[C@H](Cc2c[nH]cn2)NC(=O)CCC(=O)NCCCC[C@@H](C(N)=O)NC(=O)[C@H](Cc2c[nH]c3ccccc23)NC1=O | Ki [4]: 0.66 µM |
| 1.2 | 0.22 | – | – | – | 0.00101 | 0.0059 | > 10 | N=C(N)NCCC[C@@H]1NC(=O)[C@@H](Cc2ccc3ccccc3c2)NC(=O)[C@H](Cc2cnc[nH]2)NC(=O)CCCC(=O)NCCCC[C@@H](C(N)=O)NC(=O)[C@H](Cc2c[nH]c3ccccc23)NC1=O | Ki [4]: 0.026 µM |

The remaining lines, values behind:

| Structure (SMILES) | EC50 [1] [µM] | Ki [3] [µM] | ACT [7] [%] | ACT [8] [%] | ACT [9] [%] | EC50 [2] [µM] | Ki [5] [µM] | EC50 [6] [µM] | further results |
| --- | --- | --- | --- | --- | --- | --- | --- | --- | --- |
| C[C@@H]1NC(=O)CCC(=O)NCCCC[C@@H](C(N)=O)NC(=O)[C@H](Cc2c[nH]c3ccccc23)NC(=O)[C@H](CCCN=C(N)N)NC(=O)[C@@H](Cc2ccccc2)NC1=O | 0.022 | 1.7 | – | – | – | > 10 | 1.4 | 0.042 | – |
| C[C@@H]1NC(=O)[C@@H](Cc2ccccc2)NC(=O)[C@H](Cc2cnc[nH]2)NC(=O)CCC(=O)NCCCC[C@@H](C(N)=O)NC(=O)[C@H](Cc2c[nH]c3ccccc23)NC1=O | > 1 | – | – | – | – | > 10 | 0.37 | 1 | – |
| C[C@@H]1NC(=O)CCC(=O)NCCCC[C@H](C(N)=O)NC(=O)[C@@H](Cc2c[nH]c3ccccc23)NC(=O)[C@H](CCCN=C(N)N)NC(=O)[C@@H](Cc2ccccc2)NC1=O | – | – | 0 | 35 | 19 | – | – | – | – |
| NCCCC[C@H](NC(=O)[C@H](Cc1c[nH]c2ccccc12)NC(=O)[C@H](CCCN=C(N)N)NC(=O)[C@@H](Cc1ccccc1)NC(=O)[C@H](Cc1c[nH]cn1)NC(=O)CCC(=O)O)C(N)=O | – | – | 100 | 26.5 | 100 | – | – | – | – |
| N=C(N)NCCC[C@@H]1NC(=O)[C@@H](Cc2ccc3ccccc3c2)NC(=O)[C@H](Cc2c[nH]cn2)NC(=O)c2ccccc2C(=O)NCCCC[C@H](C(N)=O)NC(=O)[C@@H](Cc2c[nH]c3ccccc23)NC1=O | – | – | 56 | 0 | 36 | – | – | – | – |
| N=C(N)NCCC[C@H](NC(=O)[C@@H](Cc1ccccc1)NC(=O)[C@H](Cc1cnc[nH]1)NC(=O)CCC(=O)O)C(=O)N[C@@H](Cc1c[nH]c2ccccc12)C(=O)N[C@@H](CCCCN)C(N)=O | 3 | 0.63 | – | – | – | 1.1 | 0.14 | 0.068 | Ki [4]: 0.88 µM |
| C[C@H]1NC(=O)[C@H](Cc2c[nH]cn2)NC(=O)CCC(=O)NCCCC[C@H](C(N)=O)NC(=O)[C@@H](Cc2c[nH]c3ccccc23)NC(=O)[C@H](CCCN=C(N)N)NC1=O | – | – | 0 | 0 | 0 | – | – | – | – |
| C[C@H]1NC(=O)[C@H](Cc2c[nH]cn2)NC(=O)CCC(=O)NCCCC[C@@H](C(N)=O)NC(=O)[C@H](Cc2c[nH]c3ccccc23)NC(=O)[C@H](CCCN=C(N)N)NC1=O | > 10 | – | – | – | – | – | – | – | EC50 ([2]; hek293): > 10 µM; EC50 ([6]; hek293): > 10 µM |
| N=C(N)NCCC[C@@H]1NC(=O)[C@@H](Cc2ccc3ccccc3c2)NC(=O)[C@H](Cc2cnc[nH]2)NC(=O)c2ccccc2C(=O)NCCCC[C@@H](C(N)=O)NC(=O)[C@H](Cc2c[nH]c3ccccc23)NC1=O | > 10 | 0.057 | – | – | – | 0.64 | 0.0078 | 0.018 | Ki [4]: 5.7 µM |
